The test system of one experiment is BGC-823. Put plainly: Cytotoxicity against human BGC823 cells. The format is functional, cell-based.
The next experiment has as its system HeLa. Put plainly: Cytotoxicity against human HeLa cells. Type of experiment: functional, cell-based.
Experiment [1] has as its target 11-beta-hydroxysteroid dehydrogenase 1 (Mus musculus, UniProt P50172). Put plainly: Inhibition of mouse 11beta-HSD1 expressed in human HEK293 cells assessed as conversion of [3H]cortisone to [3H]cortisol by scintillation proximity assay. Type of experiment: cell-based. The essentials: (§1)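 Full-length human or mouse 11β-HSD1 cDNA in pcDNA3, stably expressed in HEK-293 cells selected with 700 μg/mL G418; microsomal fraction used as enzyme. Microsomes incubated with NADPH and [3H]cortisone; [3H]cortisol product captured by monoclonal antibody on protein A-coated SPA beads. Glycyrrhizinic acid positive control. IC50 as mean ± SD, n = 3.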
Background: SPA uses beads or plates that emit light when radiolabelled molecules are held near them.

The target in experiment [2] is 11-beta-hydroxysteroid dehydrogenase 1 (Homo sapiens, UniProt P28845). Put plainly: Inhibition of human 11beta-HSD1 expressed in human HEK293 cells assessed as conversion of [3H]cortisone to [3H]cortisol by scintillation proximity assay. Type of experiment: cell-based. The essentials: as §1
Chain of 11-beta-hydroxysteroid dehydrogenase 1 (Homo sapiens, UniProt P28845) (P28845 whole entry): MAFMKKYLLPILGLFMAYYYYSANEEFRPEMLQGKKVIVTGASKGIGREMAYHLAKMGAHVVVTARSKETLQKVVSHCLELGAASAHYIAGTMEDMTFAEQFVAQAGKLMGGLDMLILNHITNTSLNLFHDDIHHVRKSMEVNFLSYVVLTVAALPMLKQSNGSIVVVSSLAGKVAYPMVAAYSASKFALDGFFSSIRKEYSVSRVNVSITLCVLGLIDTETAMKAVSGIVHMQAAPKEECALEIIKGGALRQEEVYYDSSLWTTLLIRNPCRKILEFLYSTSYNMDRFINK

Activity calls are given as the source filed them. The rule behind the calls is not given here.

Chain of 11-beta-hydroxysteroid dehydrogenase 1 (Mus musculus, UniProt P50172) (P50172 whole entry): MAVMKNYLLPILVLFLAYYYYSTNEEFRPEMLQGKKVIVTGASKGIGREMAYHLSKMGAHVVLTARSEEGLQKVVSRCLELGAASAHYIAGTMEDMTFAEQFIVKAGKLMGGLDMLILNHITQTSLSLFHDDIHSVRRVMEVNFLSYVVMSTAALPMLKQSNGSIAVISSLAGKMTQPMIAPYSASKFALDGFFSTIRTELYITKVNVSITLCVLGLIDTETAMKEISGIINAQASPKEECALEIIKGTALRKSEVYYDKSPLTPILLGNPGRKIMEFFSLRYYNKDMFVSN

Consider `CC(C)[C@@H](C(=O)N1CC[C@@H]2Oc3ccc(cc3)/C=C\NC(=O)[C@H](Cc3ccccc3)NC(=O)[C@H]21)N1CN(C)[C@@H](C)C1=O`, for which the outcome in the experiment with BGC-823 and in the experiment on HeLa was inactive.
In the case of `CC(C)[C@H](NC(=O)C(C)N(C)C=O)C(=O)N1CC[C@@H]2Oc3ccc(cc3)/C=C\NC(=O)[C@H](Cc3ccccc3)NC(=O)[C@H]21` (stereo not given in full), the outcome in the experiment with BGC-823 and with HeLa was inactive.
With `CC(C)[C@H](NC(=O)[C@H](C)N(C)C)C(=O)N1CC[C@@H]2Oc3ccc(cc3)/C=C\NC(=O)[C@H](Cc3ccccc3)NC(=O)[C@H]21` [MAURITINE A], the outcome in the experiment on BGC-823 and in the experiment on HeLa was inactive. Moreover, the values for the IC50 in experiment [1] and in experiment [2] were 54.2 µM and 90.3 µM, respectively.
Consider `CC1(C)[C@@H](O[C@H]2O[C@H](C(=O)O)[C@@H](O)[C@H](O)[C@H]2O[C@@H]2O[C@H](C(=O)O)[C@@H](O)[C@H](O)[C@H]2O)CC[C@]2(C)[C@H]3C(=O)C=C4[C@@H]5C[C@@](C)(C(=O)O)CC[C@]5(C)CC[C@@]4(C)[C@]3(C)CC[C@@H]12` [GLYCYRRHIZIN], for which the results for the IC50 in experiment [1] and in experiment [2] were 0.0295 µM and 0.0186 µM, respectively.
`CN[C@@H](C)C(=O)N[C@H](C(=O)N1CC[C@@H]2Oc3ccc(cc3)/C=C\NC(=O)[C@H](Cc3ccccc3)NC(=O)[C@H]21)C(C)C`: the result in the experiment with BGC-823 and in the experiment with HeLa was inactive.
As to `C/C(=N/O)C(=O)N[C@H](C(=O)N1CC[C@@H]2Oc3ccc(cc3)/C=C\NC(=O)[C@H](Cc3ccccc3)NC(=O)[C@H]21)C(C)C`, the result in the experiment on BGC-823 and with HeLa was inactive.
In the case of `CC(C)[C@H](NC(=O)[C@@H](C)[N+](C)(C)[O-])C(=O)N1CC[C@@H]2Oc3ccc(cc3)/C=C\NC(=O)[C@H](Cc3ccccc3)NC(=O)[C@H]21`, the outcome in the experiment with BGC-823 and in the experiment on HeLa was inactive.
Turning to `CC(C)[C@H](NC(=O)[C@H](C)[N+](C)(C)[O-])C(=O)N1CC[C@@H]2Oc3ccc(cc3)/C=C\NC(=O)[C@H](Cc3ccccc3)NC(=O)[C@H]21`, the outcome with BGC-823 and with HeLa was inactive.
On to `CC(C)[C@H](NC(=O)[C@@H](C)N(C)C)C(=O)N1CC[C@@H]2Oc3ccc(cc3)/C=C\NC(=O)[C@H](Cc3ccccc3)NC(=O)[C@H]21`, for which the outcome in the experiment on BGC-823 and in the experiment with HeLa was inactive.

(Values after ChEMBL document CHEMBL1926656, “Cyclopeptide Alkaloids from Ziziphus apetala” (J Nat Prod, 2011).)
